In ChEMBL document CHEMBL1125286, “Zatosetron, a potent, selective, and long-acting 5HT3 receptor antagonist: synthesis and structure-activity relationships” (J Med Chem, 1992):
Each block holds one compound with its values, some of them ahead of it.

Tests used:
[1] = target: T1, Serotonin 3 (5-HT3) receptor (Rattus norvegicus) (UniProt P35563+Q9JJ16); test: 5-hydroxytryptamine 3 receptor antagonistic activity was measured by the inhibition of 5H+ T-induced bradycardia after iv administration of 3 ug/kg dose in urethane-anesthetized rats; type: functional, organism-based
Summary of the method: (§1)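 Urethane-anesthetized rats; antagonist or saline given iv via femoral vein after heart rate settled (≤5 min) from an initial 5HT challenge (30 µg/kg iv). 5HT was given again 15 min later. Peak bradycardia measured, each rat its own control; % inhibition = difference between first and second responses. Groups of 3–16 rats, means ± SEM.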

[2] = target: T1, Serotonin 3 (5-HT3) receptor (Rattus norvegicus); test: 5-hydroxytryptamine 3 receptor antagonistic activity measured by inhibition of 5-HT-induced bradycardia (iv administration 10 ug/kg dose in urethane-anesthetized rats); type: functional, organism-based
Summary of the method: (§2)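 Urethane-anesthetized rats. First 5HT challenge 30 μg/kg iv gives a transient bradycardia. Once heart rate is back at steady state (≤5 min), test compound or saline goes in via the femoral vein. 5HT 30 μg/kg iv is repeated 15 min later. % inhibition is the difference between first and second bradycardia at peak, each animal its own control. Means ± SEM, groups of 3–16 rats.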

[3] = target: T1, Serotonin 3 (5-HT3) receptor (Rattus norvegicus); test: 5-hydroxytryptamine 3 receptor antagonistic activity was measured by the inhibition of 5-HT-induced bradycardia after iv administration of 1000 ug/kg dose in urethane-anesthetized rats; type: functional, organism-based; summary of the method: as §2
[4] = target: T1, Serotonin 3 (5-HT3) receptor (Rattus norvegicus); test: Compound was tested for the inhibition of 5-HT-induced bradycardia after peroral administration of 0.1 mg/kg at 16 hours in urethane-anesthetized rats; type: functional, organism-based; parameters: dose 0.1 mg/kg; details: at 0.1 mg/kg
Summary of the method: (§3)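 Duration study: antagonist or vehicle gavaged to conscious fasted rats (5 mL/kg). Rats were urethane-anesthetized and surgically prepared, then challenged with 5HT 0.03 mg/kg iv at the stated time after dosing. Vehicle-treated rats served as controls. Peak inhibition of bradycardia recorded in groups of 3–11, means ± SEM.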

[5] = target: T1, Serotonin 3 (5-HT3) receptor (Rattus norvegicus); test: Compound was tested for the inhibition of 5-HT-induced bradycardia after peroral administration of 0.1 mg/kg at 6 hours in urethane-anesthetized rats; type: functional, organism-based; parameters: dose 0.1 mg/kg; details: at 0.1 mg/kg; summary of the method: as §3
[6] = target: T1, Serotonin 3 (5-HT3) receptor (Rattus norvegicus); test: Compound was tested for the inhibition of 5-HT-induced bradycardia after peroral administration of 300 ug/kg dose in urethane-anesthetized rats; type: functional, organism-based
Summary of the method: (§4)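 Fasted rats dosed by gavage (5 mL/kg) with compound or distilled-water vehicle. Urethane anesthesia and surgical preparation 15–20 min before challenge. 5HT 0.03 mg/kg iv given 1 h after dosing. Peak bradycardia is compared with vehicle-treated controls. Means ± SEM, groups of 3–11 rats.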

[7] = target: T1, Serotonin 3 (5-HT3) receptor (Rattus norvegicus); test: Compound was tested for the inhibition of 5-HT-induced bradycardia after peroral administration of 0.1 mg/kg at 3 hours in urethane-anesthetized rats; type: functional, organism-based; parameters: dose 0.1 mg/kg; details: at 0.1 mg/kg; summary of the method: as §3
[8] = target: T1, Serotonin 3 (5-HT3) receptor (Rattus norvegicus); test: Compound was tested for the inhibition of 5-HT-induced bradycardia after peroral administration of 0.1 mg/kg at 0.5 hours in urethane-anesthetized rats; type: functional, organism-based; parameters: dose 0.1 mg/kg; details: at 0.1 mg/kg; summary of the method: as §3
[9] = target: T1, Serotonin 3 (5-HT3) receptor (Rattus norvegicus); test: Compound was tested for the inhibition of 5-HT-induced bradycardia after peroral administration of 1000 ug/kg dose in urethane-anesthetized rats; type: functional, organism-based
Summary of the method: (§5)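 Fasted rats gavaged (5 mL/kg) with antagonist or vehicle (distilled water). Urethane anesthesia and surgical preparation followed, 15–20 min before 5HT challenge. 5HT 30 µg/kg iv given 1 h after dosing, with vehicle-treated rats as controls. Peak % inhibition of bradycardia in groups of 3–11, means ± SEM.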

[10] = target: T1, Serotonin 3 (5-HT3) receptor (Rattus norvegicus); test: Compound was tested for the inhibition of 5-HT-induced bradycardia after peroral administration of 30 ug/kg dose in urethane-anesthetized rats; type: functional, organism-based; summary of the method: as §5
[11] = tested on: Serotonin 3 receptor (Cavia porcellus); test: In vitro binding affinity was measured for 5-hydroxytryptamine 3 receptor in the guinea pig ileum.
[12] = target: T1, Serotonin 3 (5-HT3) receptor (Rattus norvegicus); test: Compound was tested for the inhibition of 5-HT-induced bradycardia after peroral administration of 100 ug/kg dose in urethane-anesthetized rats; type: functional, organism-based; summary of the method: as §5
[13] = target: T1, Serotonin 3 (5-HT3) receptor (Rattus norvegicus); test: Compound was tested for the inhibition of 5-HT-induced bradycardia after intravenous administration of 1 ug/kg dose in urethane-anesthetized rats; type: functional, organism-based; summary of the method: as §1
[14] = target: T1, Serotonin 3 (5-HT3) receptor (Rattus norvegicus); test: Compound was tested for the inhibition of 5-HT-induced bradycardia after peroral administration in urethane-anesthetized rats
[15] = target: T1, Serotonin 3 (5-HT3) receptor (Rattus norvegicus); test: Inhibition of 5-HT-induced bradycardia by 5-hydroxytryptamine 3+; type: functional
[16] = target: T1, Serotonin 3 (5-HT3) receptor (Rattus norvegicus); test: Compound was tested for the inhibition of 5-HT-induced bradycardia after peroral administration of 0.1 mg/kg at 1 hour in urethane-anesthetized rats; type: functional, organism-based; parameters: dose 0.1 mg/kg; details: at 0.1 mg/kg; summary of the method: as §3
[17] = target: T1, Serotonin 3 (5-HT3) receptor (Rattus norvegicus); test: Compound was tested for the inhibition of 5-HT-induced bradycardia after intravenous administration of 0.3 ug/kg dose in urethane-anesthetized rats; type: functional, organism-based; summary of the method: as §1
[18] = target: T1, Serotonin 3 (5-HT3) receptor (Rattus norvegicus); test: 5-hydroxytryptamine 3 receptor antagonistic activity as inhibition of 5-HT-induced bradycardia after iv administration of 100 ug/kg dose in urethane-anesthetized rats; type: functional, organism-based; summary of the method: as §2
[19] = target: T1, Serotonin 3 (5-HT3) receptor (Rattus norvegicus); test: Compound was tested for the inhibition of 5-HT-induced bradycardia after intravenous administration of 30 ug/kg dose in urethane-anesthetized rats; type: functional, organism-based; summary of the method: as §2
[20] = target: T1, Serotonin 3 (5-HT3) receptor (Rattus norvegicus); test: Compound was tested for the inhibition of 5-HT-induced bradycardia after peroral administration of 1 mg/kg at 1 hour in urethane-anesthetized rats; type: functional, organism-based; parameters: dose 1 mg/kg; details: at 1 mg/kg; summary of the method: as §3
[21] = target: T1, Serotonin 3 (5-HT3) receptor (Rattus norvegicus); test: 5-hydroxytryptamine 3 receptor antagonistic activity was measured by the inhibition of 5H+ T-induced bradycardia after po administration of 300 ug/kg dose in urethane-anesthetized rats; type: functional, organism-based; summary of the method: as §4
[22] = target: T1, Serotonin 3 (5-HT3) receptor (Rattus norvegicus); test: 5-hydroxytryptamine 3 receptor antagonistic activity was measured by the inhibition of 5H+ T-induced bradycardia after po administration of 100 ug/kg dose in urethane-anesthetized rats; type: functional, organism-based; summary of the method: as §4
[23] = target: T1, Serotonin 3 (5-HT3) receptor (Rattus norvegicus); test: 5-hydroxytryptamine 3 receptor antagonistic activity was measured by the inhibition of 5H+ T-induced bradycardia after po administration of 1000 ug/kg dose in urethane-anesthetized rats; type: functional, organism-based; summary of the method: as §4
[24] = target: T1, Serotonin 3 (5-HT3) receptor (Rattus norvegicus); test: Compound was tested for the inhibition of 5-HT-induced bradycardia after peroral administration of 1 mg/kg at 3 hours in urethane-anesthetized rats; type: functional, organism-based; parameters: dose 1 mg/kg; details: at 1 mg/kg; summary of the method: as §3
[25] = target: T1, Serotonin 3 (5-HT3) receptor (Rattus norvegicus); test: Compound was tested for the inhibition of 5-HT-induced bradycardia after peroral administration of 1 mg/kg at 0.5 hours in urethane-anesthetized rats; type: functional, organism-based; parameters: dose 1 mg/kg; details: at 1 mg/kg; summary of the method: as §3
[26] = target: T1, Serotonin 3 (5-HT3) receptor (Rattus norvegicus); test: 5-hydroxytryptamine 3 receptor antagonistic activity was measured by the inhibition of 5H+ T-induced bradycardia after po administration of 30 ug/kg dose in urethane-anesthetized rats; type: functional, organism-based; summary of the method: as §4
[27] = target: T1, Serotonin 3 (5-HT3) receptor (Rattus norvegicus); test: Compound was tested for the inhibition of 5-HT-induced bradycardia after peroral administration of 0.3 mg/kg at 1 hour in urethane-anesthetized rats; type: functional, organism-based; parameters: dose 0.3 mg/kg; details: at 0.3 mg/kg
Summary of the method: (§6)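 Duration study. Antagonist or vehicle is given by oral gavage to conscious rats. Rats are then urethane-anesthetized, surgically prepared and challenged with 5HT 0.03 mg/kg iv at the stated time after dosing. Peak inhibition of bradycardia is measured against vehicle-treated controls. Means ± SEM, groups of 3–11 rats.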

[28] = target: T1, Serotonin 3 (5-HT3) receptor (Rattus norvegicus); test: Compound was tested for the inhibition of 5-HT-induced bradycardia after peroral administration of 0.3 mg/kg at 3 hours in urethane-anesthetized rats; type: functional, organism-based; parameters: dose 0.3 mg/kg; details: at 0.3 mg/kg; summary of the method: as §6
[29] = target: T1, Serotonin 3 (5-HT3) receptor (Rattus norvegicus); test: Compound was tested for the inhibition of 5-HT-induced bradycardia after peroral administration of 10 ug/kg dose in urethane-anesthetized rats; type: functional, organism-based; summary of the method: as §5
[30] = target: T1, Serotonin 3 (5-HT3) receptor (Rattus norvegicus); test: Compound was tested for the inhibition of 5-HT-induced bradycardia after peroral administration of 0.3 mg/kg at 0.5 hours in urethane-anesthetized rats; type: functional, organism-based; parameters: dose 0.3 mg/kg; details: at 0.3 mg/kg; summary of the method: as §6
[31] = target: T1, Serotonin 3 (5-HT3) receptor (Rattus norvegicus); test: Compound was tested for the inhibition of 5-HT-induced bradycardia after peroral administration of 0.3 mg/kg at 6 hours in urethane-anesthetized rats; type: functional, organism-based; parameters: dose 0.3 mg/kg; details: at 0.3 mg/kg; summary of the method: as §6
[32] = target: T1, Serotonin 3 (5-HT3) receptor (Rattus norvegicus); test: 5-hydroxytryptamine 3 receptor antagonistic activity was measured by the inhibition of 5H+ T-induced bradycardia after iv administration of 1000 ug/kg dose in urethane-anesthetized rats; type: functional, organism-based; summary of the method: as §2

inhibition [1]: 15.9% | inhibition [2]: 68.7%
SMILES: CN1C2CCC1CC(NC(=O)c1cc(Br)cc3c1OC(C)(C)C3)C2 (configuration not stated)

inhibition [4]: 0% | inhibition [5]: 71.4% | inhibition [6]: 89.7% | inhibition [7]: 75.2% | inhibition [8]: 87% | inhibition [9]: 94.6% | inhibition [10]: 21.9% | -Log KB [11]: 8.27 | inhibition [12]: 74.6% | inhibition [13]: 58.1% | ED50 [14]: 0.063 mg/kg | inhibition [1]: 79.8% | ED50 [15]: 0.001 mg/kg | inhibition [16]: 74.6% | inhibition [17]: 11% | inhibition [2]: 80%
SMILES: CC1Cc2cc(Cl)cc(C(=O)NC3CC4CCC(C3)N4C)c2O1 (configuration not stated)

inhibition [20]: 73.4% | inhibition [21]: 55.1% | inhibition [22]: 18.2% | ED50 [14]: 0.316 mg/kg | ED50 [15]: 0.0033 mg/kg | inhibition [23]: 73.4% | inhibition [24]: 6.5% | inhibition [25]: 74.3% | inhibition [26]: 0.3%
SMILES: Cc1nccn1CC1CCc2c(c3ccccc3n2C)C1=O (configuration not stated)

inhibition [27]: 77.4% | inhibition [9]: 85% | inhibition [18]: 70.6% | inhibition [28]: 65.2% | inhibition [12]: 39.8% | inhibition [13]: 20.1% | ED50 [14]: 0.127 mg/kg | inhibition [29]: 0.1% | inhibition [1]: 54.2% | ED50 [15]: 0.0031 mg/kg | inhibition [30]: 86.6% | inhibition [31]: 17.4%
SMILES: CN1[C@@H]2CC[C@H]1C[C@@H](OC(=O)c1c[nH]c3ccccc13)C2

inhibition [2]: 2.9%
SMILES: COc1cc2c(c(C(=O)NC3CC4CCC(C3)N4C)c1)OC(C)(C)C2 (configuration not stated)

The next lines start with the compound.

SMILES: CN1C2CCC1CC(OC(=O)c1ccccc1-c1ccccc1)C2 (configuration not stated)
inhibition [3]: 47.3%

SMILES: CN1C2CCC1CC(CC(=O)c1ccccc1)C2 (configuration not stated)
inhibition [18]: 31.3%

SMILES: CC1Oc2c(C(=O)OC3CC4CCC(C3)N4C)cccc2C1C (stereo in doubt; 27)
inhibition [1]: 35.6% | inhibition [19]: 47.3% | inhibition [2]: 32.7%

SMILES: CC1Cc2cccc(C(=O)OC3CC4CCC(C3)N4C)c2O1 (configuration not stated)
inhibition [2]: 30.6%

SMILES: CN1C2CCC1CC(OC(=O)c1ccccc1Oc1ccccc1)C2 (configuration not stated)
inhibition [32]: 54.5%
